Values after ≈ are worked out from the molar mass of the structure shown. “Also recorded” adds a separate entry of the source. Like-named read-outs stand apart in the source and are kept apart here.

In one data set the target is compstatin/C3b binding (Homo sapiens, UniProt P01024). In words: LE-SPR competition assay B23-TRX-4W9A. Particulars: 500 μM compound, 500 nM B23-TRX-4W9A vs 5% DMSO. In short, it runs like this: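 B23-labelled TRX-4W9A (500 nM) was co-injected with 500 μM test compound, 5% (v/v) DMSO vehicle, or 65 μM compstatin peptide (positive control) over oriented biotin-C3b (3,800 and 3,100 RU surfaces). Running buffer contained 5% DMSO, and competitor-only injections served for epigram calculation. Residual binding was the mean eRU over 10 s before injection stop, relative to DMSO control. Each compound was tested on at least two independent C3b surfaces.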

The subject of data set [1] is C4b deposition (classical pathway). In words: CP ELISA, C4b deposition. Format: biochemical, human. Particulars: concentrations up to 625 μM, 1% (v/v) serum. The method in brief:
(§1)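 Wells coated overnight with 3 μg ml−1 human IgM in carbonate pH 9.6, then blocked with BSA/Tween-20 in PBS. Test compound (250 μM single concentration, or series up to 625 μM; 2.5% DMSO) is added to 1% (v/v) normal human serum in HEPES pH 7.3, gelatin, NaCl, 2 mM CaCl2, 0.5 mM MgCl2. Incubated 1 h at 37°C. Detection: anti-C3b WM1 or anti-C4b C4-1 (1/300). Normalised to mean vehicle as 100%.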
In general terms: In an ELISA, binding on a coated surface is turned into a signal by an enzyme label.

The subject of data set [2] is C3b deposition (classical pathway). In words: CP ELISA, C3b deposition. Format: biochemical, human. To be noted: concentrations up to 625 μM, 1% (v/v) serum. The method in brief:
as §1

Data set [3] concerns classical pathway (CP) complement activation, MAC deposition. As to the kind of experiment: CP-specific complement ELISA, MAC deposition. The data set is classed as biochemical, human. In short, it runs like this: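 Plates carry 3 μg ml−1 human IgM, blocked with BSA/Tween-20. Test compound (250 μM, or 0–625 μM series; 2.5% DMSO) is mixed with 1% normal human serum in HEPES pH 7.3 buffer with 2 mM CaCl2, 0.5 mM MgCl2 and gelatin. Serum-titration arm: fixed 500 μM compound or DMSO vehicle, serum 0–4% (v/v). Incubated 1 h at 37°C. Read-out: anti-MAC aE11 (1/300). Normalised to vehicle mean as 100%.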

The test system of data set [4] is alternative pathway (AP) complement activation, MAC deposition. As to the kind of experiment: AP-specific complement ELISA, MAC deposition. Format: biochemical, human. Particulars: 250 μM, 20% (v/v) serum. In short, it runs like this: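 Wells coated overnight with 25 μg ml−1 Salmonella typhosa LPS in 100 mM carbonate pH 9.6, then blocked 1 h at 37°C with PBS/1% BSA/0.05% Tween-20. Test compound (250 μM final, 2.5% DMSO) is mixed with 20% (v/v) normal human serum in HEPES pH 7.5, gelatin, NaCl, 5 mM MgCl2, 5 mM EGTA. Incubated 1 h at 37°C. MAC detected with anti-C5b-9 aE11 (1/300). Signal expressed against mean vehicle as 100%.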

The target in a further data set is C5/C3b interaction (Homo sapiens, UniProt P01024). As to the kind of experiment: LE-SPR competition assay B23-C5/C3b. The data set is classed as binding. The method in brief:
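B23-C5 (250 nM) was co-injected over oriented biotin-C3b (4,460 RU) with competitor: unlabelled C5 (250 nM), TRX-4W9A (12 μM) or compstatin peptide (65 μM) in HBS-T. Runs with small molecules used buffer with 5% (v/v) DMSO. A parallel competitor-only injection served for epigram calculation. Residual binding was the mean eRU over 10 s before injection stop, relative to B23-C5 alone or DMSO vehicle. Each run was done 2–4 times.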

A short description of data set [5]: Compound solubility in CP ELISA assay buffer. Particulars: aqueous buffer. The data set is classed as physicochemical.
Data set [6] concerns C5a production (C5 cleavage). As to the kind of experiment: C5a capture ELISA of CP ELISA reactions. Format: biochemical, human. To be noted: fixed 500 μM cmp-5, serum 0–4% (v/v); DMSO control 1.55% (v/v). In short, it runs like this: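 Completed CP ELISA reactions (IgM-coated plates, CP buffer, 1 h at 37°C; fixed 500 μM test compound or DMSO vehicle, serum 0–4% (v/v)) were diluted 2-fold onto plates coated overnight at room temperature with 1 μg ml−1 anti-C5a neoepitope mAb. Incubation 1 h at RT with rocking. Detection used rabbit anti-human C5a (1/200, 1 h RT), then goat anti-rabbit-HRP (1/5000, 1 h) and TMB, read at 450 nm. Signals normalised to the mean vehicle control as 100%.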

The target of data set [7] is T1, C3b (Homo sapiens, UniProt P01024). Format: binding. Particulars: read-out: KD for C3b, conventional SPR, C5; 1:1 Langmuir kinetic model. In short, it runs like this:
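Biotinylated C3b was captured on a NeutrAvidin-coupled sensor chip (6,560 RU surface for C5). Native C5 in HBST ran as a two-fold concentration series: 2 min injection, 3 min dissociation, 30 μl min−1, no regeneration. KD came from a 1:1 Langmuir kinetic fit of reference-corrected sensorgrams.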

Data set [8] concerns the target T1, C3b. As to the kind of experiment: Label-enhanced SPR. The data set is classed as binding. To be noted: read-out: KD for C3b, LE-SPR, B23-C5; 1:1 Langmuir kinetic model. In short, it runs like this:
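C5 was dialysed into PBS pH 7.4 (2 h, RT), labelled 1 h in the dark with 5-fold molar excess NHS-B23 dye, then dialysed into HBS overnight at 4°C. A two-fold concentration series ran over oriented biotin-C3b (5,160 RU) at 10 μl min−1 with 1 min association and 1 min dissociation. An unlabelled injection at the top concentration weighted dip width and position to give epigrams (eRU). KD from a 1:1 Langmuir kinetic fit.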

For data set [9], the target named is T2, site-specifically biotinylated C3b (human, UniProt P01024 23-667; P01024 749-1663, site-specifically biotinylated with EZ-link Maleimide-PEG2-biotin). As to the kind of experiment: SPR. Background: In SPR one partner is held on a chip, and binding of the other changes the refractive index at the surface.
Data set [10] addresses T2, site-specifically biotinylated C3b. As to the kind of experiment: SPR. The source holds these as a separate data set.
For data set [11] the target is unchanged. In words: SPR. This is another data set of the same source.
For data set [12] the target is unchanged. In words: AlphaScreen or HTRF. For orientation: In Alpha technology, singlet oxygen from a donor bead excites a nearby acceptor bead.

One may read the solubility as the dissolved amount per volume that the medium holds. A higher solubility goes with much dissolved substance. For `Cc1ccnn1-c1cccc(NC(=O)CC2OC(=O)c3ccccc32)c1` (stereo not shown) [cmp-5, N-(3-(5-methyl-1H-pyrazol-1-yl)phenyl)-2-(3-oxo-1,3-dihydroisobenzofuran-1-yl)acetamide], the “effect on B23-TRX-4W9A-specific LE-SPR signal (C3b binding)” value at compstatin/C3b binding is given as “reduction of specific C3b-binding; also recorded: modest ability to compete”. In addition, the “effect on C4b deposition, CP ELISA” value in data set [1] is “no effect”. Also, the “effect on C3b deposition, CP ELISA” value in data set [2] is reported as “no effect”. In addition, in data set [3] (250 μM, 1% (v/v) serum), the “inhibition of MAC deposition in CP ELISA” value is given as “significant inhibition”. Moreover, in [3] (250 μM, 1% (v/v) serum, n=13), the “MAC deposition relative to control response (CP ELISA)” value came to 59 ± 2.4%. Besides, the “EC50 of serum, MAC deposition” value in data set [3] (fixed 500 μM cmp-5, serum 0–4% (v/v), DMSO control 0.88% (v/v)) is given as 1.43 % (v/v). Moreover, in data set [4], the “inhibition of the AP (MAC deposition)” value was “significant inhibition”. In addition, the “MAC deposition relative to control response (AP ELISA)” value in [4] (n=5) is 73 ± 4.6%. In addition, the “effect on B23-C5/C3b interaction, small molecules” value at C5/C3b interaction (500 μM compound, 250 nM B23-C5 vs 5% DMSO vehicle) is listed as “did not affect; also recorded: failed to perturb”. In data set [5], this molecule had a solubility of approximately 600 µM (≈ 208 µg/mL). In addition, the “EC50 of serum, C5a production” value in data set [6] is on record as 2.04 % (v/v).
As a reminder, the Kd is the equilibrium constant for the complex coming apart. For the molecule “C5: complement component C5, purified protein (Complement Technologies)”, the Kd with C3b [7] was 350 nM. In addition, in the data set with C5/C3b interaction (250 nM B23-C5, 250 nM unlabeled C5, 12 μM TRX-4W9A or 65 μM compstatin peptide), the “effect on B23-C5/C3b LE-SPR signal, protein/peptide competitors” value is “reduces the B23-C5 specific LE-SPR signal”. Also, the “reduction of specific binding of B23-C5 to C3b” value with C5/C3b interaction (250 nM B23-C5, competitor 250 nM unlabeled C5 or 12 μM TRX-4W9A, HBS-T) is reported as approximately 50%.
In the case of B23-C5: C5 labeled with NHS-B23 dye, the Kd in the data set with C3b [8] turned out to be 3200 nM.
In data set [9], ENLYFQGGSGSGSGICVWQDWGAHRCT (designed binder) [thioredoxin-compstatin fusion protein (TRX-4W9A)] gave a Kd of 770 nM.
As for ENLYFQGGSGSGSGICVWQDWGAHRCT (designed binder, labeled with the dye reagent Episentec NHS-B23 (5-fold molar excess)) [B23 dye-labeled TRX-4W9A], the Kd amounted to 790 nM in data set [10] and 560 nM in [11].

B1: untagged Ba(1–3) (domain or fragment, human, UniProt P00751 35-220, looked up)
chain: GSCSLEGVEIKGGSFRLLQEGQALEYVCPSGFYPYPVQTRTCRSTGSWSTLKTQDQKTVRKAECRAIHCPRPHDFENGEYWPRSPYYNVSDEISFHCYDGYTLRGSANRTCQVNGRWSGQTAICDNGAGYCSNPGIPIGTRKVGSQYRLEDSVTYHCSRGLTLRGSQRRTCQEGGSWSGTEPSCQD
Turning to B1, the Kd in data set [12] amounted to 4700 nM.

The record behind these values is publication PMC5417336 (Journal of immunology (Baltimore, Md. : 1950), 2017).
